# Only some compounds are listed: those with a hit (about 2.2% of all), similar ones and a draw of the others.
# LEDGF integ inh = blocks HIV-1 LEDGF/p75-dependent DNA integration. AID 743269. inhibition, % at 3.7 µM. TR-FRET IN-LEDGF/p75 DNA integration, Eu/Cy5. hit rate 0.64% among 370,000;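 active means inhibition above the screen-wide mean plus 3 SD, cut at about 13% in these data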;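 further: signal is the Cy5 over europium emission ratio at 671 and 618 nm; 0% = plate median of compound wells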
# SIAE inh = human SIAE inhibition, primary screen; SIAE FP-Rh probe binding, fluorescence polarization; inhibition, % at 9.66 µM; hit rate 0.69% among 370,000; AID 1053197;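 active means inhibition above a cutoff: mean of compounds within the control limits plus 3 SD of those, cut at about 17% in these data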;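 further: 0% = plate median of compound wells and 100% = probe without SIAE protein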
# ABHD4 inh = inhibitors of mouse ABHD4; inhibition, % at 8.92 µM; purified mABHD4, FP-Rh probe fluorescence polarization; hit rate 0.54% among 370,000;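 active means inhibition exceeding the mean over every tested compound plus 3 SD, cut at about 30% in these data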;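 further: 0% = plate median of compound wells and 100% = S159A mutant with DMSO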
#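 Assay system: mABHD4 protein; medium: HEPES pH 7.0, NaCl, Pluronic buffer; dosing: 8.92 µM, single dose; schedule: 45 min + 60 min at 25 °C; signal: FP readout, ex 525 nm / em 598 nm; read-out: normalized percent inhibition of probe labeling; repeats: single replicate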
# TDP2 absorb = TDP2 (human) inhibition, absorbance primary screen. hit rate 0.34% among 370,000. inhibition, % at 12.8 µM. O95551. recombinant TDP2, T5PNP hydrolysis, p-nitrophenol absorbance 415 nm;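 active means inhibition above the mean of all tested compounds plus 3 SD, set per campaign, cut at about 25% in these data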;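 further: 0% = DMSO with enzyme and 100% = buffer with substrate but no TDP2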
#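 Test system: human TDP2 enzyme; Input: 120 nM TDP2 per well; Buffer or medium: Mg2+-containing Tris-HCl buffer, pH 7.5; Reagent: 5 mM T5PNP; Dosing: 12.8 µM single point, 1% DMSO; Incubation: reaction 2 h, 37 °C; Detection: p-Nitrophenol epi absorbance; Read-out: % inhibition relative to enzyme-containing and enzyme-free wells; Replicates: single well per compound.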
# HTRA1 inhibitor = HTRA1 (human) protease inhibition | recombinant HTRA1, FP-rhodamine activity-based probe, fluorescence polarization | inhibition, % at 5.96 µM | hit rate 0.5% among 340,000 | AID 504803; in the data active means inhibition above about 36%;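 further: 0% = enzyme with DMSO and 100% = wells lacking enzyme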
# Target sequence (Q92743 whole entry, looked up): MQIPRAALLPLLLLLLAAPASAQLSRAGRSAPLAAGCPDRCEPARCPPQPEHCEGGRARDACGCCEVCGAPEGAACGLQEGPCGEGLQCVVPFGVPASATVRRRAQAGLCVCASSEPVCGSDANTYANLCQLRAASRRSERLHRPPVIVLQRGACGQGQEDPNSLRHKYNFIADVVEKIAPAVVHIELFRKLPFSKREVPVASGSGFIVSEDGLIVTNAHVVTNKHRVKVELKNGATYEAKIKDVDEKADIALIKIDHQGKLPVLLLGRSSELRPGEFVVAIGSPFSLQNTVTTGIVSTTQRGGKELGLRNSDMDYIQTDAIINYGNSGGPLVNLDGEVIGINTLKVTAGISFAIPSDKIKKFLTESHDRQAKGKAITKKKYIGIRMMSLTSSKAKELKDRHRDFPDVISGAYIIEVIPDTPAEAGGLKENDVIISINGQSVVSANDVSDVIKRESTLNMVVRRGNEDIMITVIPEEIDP
# TCR CD3 inh = inhibitors of human TCR-CD3 interaction. TAMRA-labeled TCR probe fluorescence, biochemical. inhibition, % at 9.4 µM. hit rate 0.37% among 360,000. AID 651800;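 further: recombinant mutant TCR 2C K166C tagged with TAMRA read by polarization; 0% = receptor in buffer alone and 100% = receptor with positive control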
# HTRA1 conf = confirmation of human HTRA1 inhibitors; shares compounds with HTRA1 inhibitor; recombinant HTRA1, FP-rhodamine activity-based probe, fluorescence polarization; inhibition, % at 5.96 µM; hit rate 66% among 1,600;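 active means mean inhibition over three repeats above a set limit taken from the earlier primary screen, cut at about 37% in these data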;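 further: 0% = HTRA1 with DMSO and 100% = wells lacking HTRA1; inhibitors block probe binding so polarization drops and inhibition rises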
# BSA TAMRA ctr = BSA probe counter-screen for TCR-CD3 inhibitors. shares compounds with TCR CD3 inh. TAMRA-labeled BSA probe fluorescence counterscreen. inhibition, % at 9.4 µM. hit rate 10% among 1,200. AID 652035; in the data active means inhibition above about 23%;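 further: 0% = buffer low control and 100% = reference high control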
# TCR-CD3 inh conf = confirmation of human TCR-CD3 interaction inhibitors; shares compounds with TCR CD3 inh; TAMRA-labeled TCR probe fluorescence binding assay; inhibition, % at 9.4 µM; hit rate 48% among 1,200; AID 652036
# ABHD4 confirm = confirmation of mouse ABHD4 inhibitors | shares compounds with ABHD4 inh | purified mABHD4, FP-Rh probe fluorescence polarization | inhibition, % at 8.92 µM | hit rate 55% among 1,800 | AID 720658;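 active means mean inhibition across replicates above the hit cutoff set in the primary screen, cut at about 30% in these data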;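 further: 0% = wild-type ABHD4 with DMSO and 100% = catalytically dead S159A mutant with DMSO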
# The depositor's hits bear a star; . = no result given. Unless noted, no stated cut-off is given here; in the data, active means inhibition above about 19%; inactive means the rest.
SMILES,LEDGF integ inh,SIAE inh,ABHD4 inh,TDP2 absorb,HTRA1 inhibitor,TCR CD3 inh,HTRA1 conf,ABHD4 confirm,others
N#C/C(N=Nc1ccccc1O)=N\Nc1ccccc1O,1.6,4.4,66.7*,14.7,68.4*,-7.7,70.7*,110.4*,
Cc1cccc2sc(NNC(=O)c3cc(=O)c4ccccc4o3)nc12,9.1,13.3,29.9*,-5.8,37.5*,-0.7,63.9*,43.7*,
O=C(Nc1nc(-c2ccc(Br)cc2)cs1)c1cccnc1,1.4,-11.5,6.2,7.2,5.2,-2.2,.,.,
Cc1cc(NC(=O)COC(=O)c2ccc(S(=O)(=O)C(F)F)cc2)n(-c2ccccc2)n1,0.1,-4.1,-1.1,-0.5,-3.7,0.7,.,.,
COc1ccc(NC(=S)NNc2ccc(S(=O)(=O)Nc3ccccc3C(=O)O)cc2[N+](=O)[O-])cc1,4.6,-11.4,74.4*,4.5,73.8*,0.8,73.2*,95.5*,
CCN(CC)c1ccc(C(=C2C=CC(=[N+](CC)CC)C=C2)c2ccc(N(CC)CC)cc2)cc1,-22.0,40.5*,109.6*,-6.8,82.9*,39.3*,86.4*,125.4*,BSA TAMRA ctr=39.6*;TCR-CD3 inh conf=39.9*
CN(C)c1ccc(-c2cc(O)c3ncccc3c2)cc1,-0.3,14.4,7.7,-9.8,23.6,4.9,.,.,
CC1CCC/C(=C\Nc2ccc(O)cc2)C1=O (configuration not stated),3.0,16.1,43.7*,7.7,39.3*,24.3*,9.3,22.2,BSA TAMRA ctr=2.2;TCR-CD3 inh conf=3.2
Nc1nonc1-n1nnc(C(=O)N/N=C/c2ccco2)c1CSc1ccc(Cl)cc1,3.5,-75.7,-8.6,-3.7,-20.7,-3.5,.,.,
O=c1oc(-c2ccc(O)c(O)c2)cc2cc(O)cc(O)c12,-0.3,11.5,51.4*,2.6,55.5*,18.2,124.4*,36.2*,
COc1ccc(C(=O)Oc2c(C)occc2=O)cc1OC,-1.6,-2.4,-5.1,0.5,6.4,2.2,.,.,
COc1ccc(S(=O)(=O)Nc2ccc(Cl)cn2)cc1,-2.8,-7.1,1.7,2.4,3.9,0.2,.,.,
C=CCn1c(SCC(=O)c2ccc(O)c(O)c2)nnc1-c1ccccc1OC,-5.6,4.3,29.5*,-7.8,58.6*,5.1,48.9*,9.6,
O=C(/C=C/c1ccccc1)c1cc(Br)ccc(=O)c1O,7.6,9.4,37.4*,-2.7,58.3*,8.4,65.2*,28.8,
Cc1nnsc1C(=O)NNc1c(Cl)cccc1Cl,-1.1,0.6,4.1,-1.6,-2.0,-8.7,.,.,
CCC(=O)c1ccc(Oc2nc3c(c(=O)n(C)c(=O)n3C)n2CC)cc1,3.0,3.4,5.8,1.3,-13.2,11.7,.,.,
O=c1oc(-c2ccc(O)c(O)c2)cc2cccc(O)c12,-4.2,4.6,34.8*,-15.0,62.2*,11.0,67.7*,33.6*,
O=C1c2ccccc2C(=O)c2c1ccc(O)c2O,-9.2,18.7*,74.3*,5.5,75.8*,16.4,92.9*,88.0*,
CC1=C([N+](=O)[O-])C(c2ccccc2)C2=C(N1)c1ccccc1C2=O (configuration not stated),-2.5,8.6,18.6,13.4,21.2,-4.0,.,.,
Nc1ccc2ccccc2c1N=Nc1ccccc1,3.9,11.5,39.0*,-6.2,59.3*,0.7,53.1*,38.6*,
CNc1ccc(Br)cc(C(=O)/C=C/c2ccc(Cl)cc2Cl)c1=O,0.1,12.9,33.2*,8.9,63.9*,11.4,48.3*,57.2*,
C/C(CC(=O)Nc1ccc2ccccc2c1)=N\NC(=O)c1cnccn1,1.5,-2.5,-16.0,0.8,-7.0,2.2,.,.,
Cc1c(Cc2ccccc2)c(=O)oc2cc(OCc3nn[nH]n3)ccc12,2.9,-6.0,-9.3,2.8,-15.1,0.7,.,.,
O=C(C1CC1)N1CCC(C(O)(c2ccccc2)c2ccccc2)CC1,-4.4,-2.2,1.5,1.3,-1.1,-1.4,.,.,
c1ccc(CCn2nnc(-c3ccc(N4CCOCC4)cc3)n2)cc1,4.7,-0.1,-5.6,-3.4,.,.,.,.,
SMILES,LEDGF integ inh,SIAE inh,ABHD4 inh,TDP2 absorb,HTRA1 inhibitor,TCR CD3 inh,HTRA1 conf,ABHD4 confirm,others
CN(Cc1cc(Cl)cc(Cl)c1O)Cc1c(O)ccc2ccccc12,-1.1,5.2,30.0*,2.2,52.4*,-6.2,62.0*,17.9,
C=CCCC1CN(Cc2ccc(OC)cc2)S(=O)(=O)c2c(F)cccc2O1 (configuration not stated),2.2,-0.9,-10.7,-2.1,.,2.6,.,.,
CC(Nc1nc(N2CCNCC2)nc2ccccc12)c1ccccc1 (configuration not stated),2.8,0.8,-1.8,7.0,-21.2,4.2,.,.,
O=C1CC(N(O)c2ccccc2)C(=O)N1c1ccc(Cl)c(Cl)c1 (configuration not stated),-1.2,6.7,46.2*,14.4,60.0*,23.7*,0.0,88.6*,BSA TAMRA ctr=6.0;TCR-CD3 inh conf=3.3
N#Cc1c(N2CCN(c3ccc(F)cc3)CC2)nc(N)c2c(N)nc3c(c12)CC(=O)N3C1CC1,3.0,9.5,14.8,0.7,25.1,6.7,.,.,
O=C(CCc1c[nH]c2ccccc12)NCc1cccc(Cl)c1,1.9,3.5,-9.0,7.9,1.6,-7.4,.,.,
CCCCNc1cccc2c1S(=O)(=O)N[C@@H](Cc1ccccc1)CO2,4.9,-3.6,-21.6,-1.0,.,-2.3,.,.,
O=C(N/N=C/c1c(O)ccc2ccccc12)c1ccc(Br)o1,0.6,11.8,38.3*,-7.2,47.7*,25.9*,42.2*,10.3,BSA TAMRA ctr=-12.7;TCR-CD3 inh conf=21.9*
CN1c2ccccc2N(C)C1(C)c1ccccc1,6.6,11.2,8.2,10.2,21.3,18.4,.,.,
CCC(=O)N1CCC1(C)C(=O)Nc1ccc2nc(C)ccc2c1 (configuration not stated),0.9,5.5,4.6,-3.3,.,2.8,.,.,
O=S(c1ccccc1O)S(=O)c1ccccc1O (configuration not stated),4.3,3.7,37.4*,6.0,40.0*,10.3,34.4,34.0*,
Oc1ccccc1N=Cc1c(O)ccc2oc3c(c12)CCCC3,6.2,7.0,30.4*,-1.9,43.3*,8.7,68.5*,-5.3,

# Screening data deposited in PubChem by The Scripps Research Institute Molecular Screening Center.
